From ChEMBL document CHEMBL4118033, “Total Synthesis, Configuration Assignment, and Cytotoxic Activity Evaluation of Protulactone A” (J Nat Prod, 2017)
The source made the active and inactive calls.

How the values were obtained:
Format in all cases: functional, cell-based
HOP-62 = test: Antiproliferative activity against human HOP62 cells at 10 uM incubated for 48 hrs by sulforhodamine B assay
Procedure, shortened: (§1)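 Run by the NCI Developmental Therapeutics Program (Division of Cancer Treatment and Diagnosis) as part of the NCI60 human tumour cell line panel screen. Each compound was tested at a single dose of 10 μM. Results are reported as one-dose mean graphs.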

T47D = test: Antiproliferative activity against human T47D cells at 10 uM incubated for 48 hrs by sulforhodamine B assay
Procedure, shortened: (§2)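 Run by the NCI Developmental Therapeutics Program (Division of Cancer Treatment and Diagnosis) as part of the NCI60 human tumour cell line panel. Each compound was tested in vitro at a single dose of 10 μM, and the data are reported as one-dose mean graphs across the panel.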

SNB-75 = test: Antiproliferative activity against human SNB75 cells at 10 uM incubated for 48 hrs by sulforhodamine B assay; procedure, shortened: as §2
SF-295 = test: Antiproliferative activity against human SF295 cells at 10 uM incubated for 48 hrs by sulforhodamine B assay; procedure, shortened: as §1
NCI-H322M = test: Antiproliferative activity against human NCI-H322M cells at 10 uM incubated for 48 hrs by sulforhodamine B assay; procedure, shortened: as §1
HCT-116 = test: Antiproliferative activity against human HCT116 cells at 10 uM incubated for 48 hrs by sulforhodamine B assay; procedure, shortened: as §1
MDA-MB-435 = test: Antiproliferative activity against human MDA-MB-435 cells at 10 uM incubated for 48 hrs by sulforhodamine B assay; procedure, shortened: as §1
U-251 = test: Antiproliferative activity against human U251 cells at 10 uM incubated for 48 hrs by sulforhodamine B assay; procedure, shortened: as §2
MDA-MB-231 = test: Antiproliferative activity against human MDA-MB-231 cells at 10 uM incubated for 48 hrs by sulforhodamine B assay; procedure, shortened: as §1
RPMI-8226 = test: Antiproliferative activity against human RPMI8226 cells at 10 uM incubated for 48 hrs by sulforhodamine B assay; procedure, shortened: as §1
NCI-H522 = test: Antiproliferative activity against human NCI-H522 cells at 10 uM incubated for 48 hrs by sulforhodamine B assay; procedure, shortened: as §1
K562 = test: Antiproliferative activity against human K562 cells at 10 uM incubated for 48 hrs by sulforhodamine B assay; procedure, shortened: as §1
NCI-H226 = test: Antiproliferative activity against human NCI-H226 cells at 10 uM incubated for 48 hrs by sulforhodamine B assay; procedure, shortened: as §1
SF-268 = test: Antiproliferative activity against human SF268 cells at 10 uM incubated for 48 hrs by sulforhodamine B assay; procedure, shortened: as §1
SR = test: Antiproliferative activity against human SR cells at 10 uM incubated for 48 hrs by sulforhodamine B assay; procedure, shortened: as §2
EKVX = test: Antiproliferative activity against human EKVX cells at 10 uM incubated for 48 hrs by sulforhodamine B assay; procedure, shortened: as §1
HL-60(TB) = test: Antiproliferative activity against human HL-60(TB) cells at 10 uM incubated for 48 hrs by sulforhodamine B assay
Procedure, shortened: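 Tested within the NCI60 cancer cell line panel screen run by the Developmental Therapeutics Program (Division of Cancer Treatment and Diagnosis, National Cancer Institute). Each stereoisomer was given at a single dose of 10 μM. Results are reported as one-dose mean graphs.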

OVCAR-5 = test: Antiproliferative activity against human OVCAR5 cells at 10 uM incubated for 48 hrs by sulforhodamine B assay; procedure, shortened: as §1
PC-3 = test: Antiproliferative activity against human PC3 cells at 10 uM incubated for 48 hrs by sulforhodamine B assay; procedure, shortened: as §1
UACC-257 = test: Antiproliferative activity against human UACC257 cells at 10 uM incubated for 48 hrs by sulforhodamine B assay; procedure, shortened: as §2
SK-OV-3 = test: Antiproliferative activity against human SKOV3 cells at 10 uM incubated for 48 hrs by sulforhodamine B assay; procedure, shortened: as §1
CAKI-1 = test: Antiproliferative activity against human Caki1 cells at 10 uM incubated for 48 hrs by sulforhodamine B assay; procedure, shortened: as §1
SK-MEL-2 = test: Antiproliferative activity against human SK-MEL-2 cells at 10 uM incubated for 48 hrs by sulforhodamine B assay; procedure, shortened: as §1
ACHN = test: Antiproliferative activity against human ACHN cells at 10 uM incubated for 48 hrs by sulforhodamine B assay; procedure, shortened: as §1
KM12 = test: Antiproliferative activity against human KM12 cells at 10 uM incubated for 48 hrs by sulforhodamine B assay; procedure, shortened: as §1
MDA-MB-468 = test: Antiproliferative activity against human MDA-MB-468 cells at 10 uM incubated for 48 hrs by sulforhodamine B assay; procedure, shortened: as §1
UACC-62 = test: Antiproliferative activity against human UACC62 cells at 10 uM incubated for 48 hrs by sulforhodamine B assay; procedure, shortened: as §2
Malme-3M = test: Antiproliferative activity against human MALME-3M cells at 10 uM incubated for 48 hrs by sulforhodamine B assay; procedure, shortened: as §1
RXF 393 = test: Antiproliferative activity against human RXF393 cells at 10 uM incubated for 48 hrs by sulforhodamine B assay; procedure, shortened: as §1
OVCAR-3 = test: Antiproliferative activity against human OVCAR3 cells at 10 uM incubated for 48 hrs by sulforhodamine B assay; procedure, shortened: as §1
HCT-15 = test: Antiproliferative activity against human HCT15 cells at 10 uM incubated for 48 hrs by sulforhodamine B assay; procedure, shortened: as §1
SK-MEL-5 = test: Antiproliferative activity against human SK-MEL-5 cells at 10 uM incubated for 48 hrs by sulforhodamine B assay; procedure, shortened: as §1
TK-10 = test: Antiproliferative activity against human TK10 cells at 10 uM incubated for 48 hrs by sulforhodamine B assay; procedure, shortened: as §2
SK-MEL-28 = test: Antiproliferative activity against human SK-MEL-28 cells at 10 uM incubated for 48 hrs by sulforhodamine B assay; procedure, shortened: as §1
COLO 205 = test: Antiproliferative activity against human COLO205 cells at 10 uM incubated for 48 hrs by sulforhodamine B assay; procedure, shortened: as §1
Hs-578T = test: Antiproliferative activity against human Hs 578T cells at 10 uM incubated for 48 hrs by sulforhodamine B assay; procedure, shortened: as §1
OVCAR-8 = test: Antiproliferative activity against human OVCAR8 cells at 10 uM incubated for 48 hrs by sulforhodamine B assay; procedure, shortened: as §1
NCI/ADR-RES = test: Antiproliferative activity against human NCI/ADR-RES cells at 10 uM incubated for 48 hrs by sulforhodamine B assay; procedure, shortened: as §1
786-0 = test: Antiproliferative activity against human 786-0 cells at 10 uM incubated for 48 hrs by sulforhodamine B assay; procedure, shortened: as §1
SW-620 = test: Antiproliferative activity against human SW620 cells at 10 uM incubated for 48 hrs by sulforhodamine B assay; procedure, shortened: as §2
NCI-H23 = test: Antiproliferative activity against human NCI-H23 cells at 10 uM incubated for 48 hrs by sulforhodamine B assay; procedure, shortened: as §1
OVCAR-4 = test: Antiproliferative activity against human OVCAR4 cells at 10 uM incubated for 48 hrs by sulforhodamine B assay; procedure, shortened: as §1
SNB-19 = test: Antiproliferative activity against human SNB19 cells at 10 uM incubated for 48 hrs by sulforhodamine B assay; procedure, shortened: as §1

Measured: Activity

O=C(/C=C/c1ccccc1)O[C@H](c1ccccc1)[C@@H]1O[C@@H]2CC(=O)O[C@@H]2[C@H]1O
active: all assays above

O=C1C[C@H]2O[C@H]([C@H](O)c3ccccc3)[C@H](O)[C@H]2O1
active: all assays above

O=C1C[C@H]2O[C@H]([C@@H](O)c3ccccc3)[C@H](O)[C@H]2O1
active: all assays above
